From PubChem
Only some compounds are listed: those with a hit (about 0.86% of all), similar ones and a draw of the others.
TNAP act hiacc: activators of human TNAP at high phosphate acceptor concentration; activation factor at 20 µM; AID 1136; 200,000 tested, under 10 active; purified TNAP, CDP-star luminescence, 1 M DEA, 30 min; hits give high values; 0 = EDTA background, 1 = DMSO-only activity;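 active = activation factor at least 2 at 20 µM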
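system = human TNAP | amount = enzyme diluted 1/800 final | reagent = 100 µM CDP-star substrate | signal = luminescent substrate turnover signal | dosing = one dose, 20 µM | benchmarks = EDTA negative control, DMSO positive control | measure = activation factor | timing = 30 min reaction, room temperature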
p97 inhibitor: blocks human p97 ATPase activity | actives 0.42% (n = 220,000) | P55072 | recombinant p97 ATPase, Kinase-Glo ATP luminescence, 3 h | inhibition, % at 8 µM | AID 1481; in the data active = inhibition above about 15%;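 note: 0% = DMSO vehicle and 100% = wells lacking enzyme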
TNAP inh hi DEA: TNAP (human) inhibition, high acceptor; P05186; purified TNAP, CDP-star luminescence, 1 M DEA; inhibition, % at 20 µM; actives 0.03% (n = 200,000); AID 1135;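 active = over 50% inhibition of tissue-nonspecific alkaline phosphatase at 20 µM in the single-dose screen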;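 note: plate controls were DMSO wells for no effect and EDTA-quenched wells as full inhibition for full effect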
PERK inh: inhibitors of human PERK kinase. inhibition, % at 5.6 µM. Q9NZJ5. CHO PERK-DD fusion, SEAP luminescence translation reporter. actives 0.17% (n = 220,000);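 active = inhibition above the mean inhibition of all tested compounds plus 3 SD, set separately per screening campaign, cut at about 2.9% in these data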;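 note: PERK kinase domain activated by AP20187 dimerizer at 100 nM; 0% = DMSO with dimerizer and 100% = rapamycin at 8.4 µM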
Target sequence (Q9NZJ5 whole entry, looked up, the tested form may be a part): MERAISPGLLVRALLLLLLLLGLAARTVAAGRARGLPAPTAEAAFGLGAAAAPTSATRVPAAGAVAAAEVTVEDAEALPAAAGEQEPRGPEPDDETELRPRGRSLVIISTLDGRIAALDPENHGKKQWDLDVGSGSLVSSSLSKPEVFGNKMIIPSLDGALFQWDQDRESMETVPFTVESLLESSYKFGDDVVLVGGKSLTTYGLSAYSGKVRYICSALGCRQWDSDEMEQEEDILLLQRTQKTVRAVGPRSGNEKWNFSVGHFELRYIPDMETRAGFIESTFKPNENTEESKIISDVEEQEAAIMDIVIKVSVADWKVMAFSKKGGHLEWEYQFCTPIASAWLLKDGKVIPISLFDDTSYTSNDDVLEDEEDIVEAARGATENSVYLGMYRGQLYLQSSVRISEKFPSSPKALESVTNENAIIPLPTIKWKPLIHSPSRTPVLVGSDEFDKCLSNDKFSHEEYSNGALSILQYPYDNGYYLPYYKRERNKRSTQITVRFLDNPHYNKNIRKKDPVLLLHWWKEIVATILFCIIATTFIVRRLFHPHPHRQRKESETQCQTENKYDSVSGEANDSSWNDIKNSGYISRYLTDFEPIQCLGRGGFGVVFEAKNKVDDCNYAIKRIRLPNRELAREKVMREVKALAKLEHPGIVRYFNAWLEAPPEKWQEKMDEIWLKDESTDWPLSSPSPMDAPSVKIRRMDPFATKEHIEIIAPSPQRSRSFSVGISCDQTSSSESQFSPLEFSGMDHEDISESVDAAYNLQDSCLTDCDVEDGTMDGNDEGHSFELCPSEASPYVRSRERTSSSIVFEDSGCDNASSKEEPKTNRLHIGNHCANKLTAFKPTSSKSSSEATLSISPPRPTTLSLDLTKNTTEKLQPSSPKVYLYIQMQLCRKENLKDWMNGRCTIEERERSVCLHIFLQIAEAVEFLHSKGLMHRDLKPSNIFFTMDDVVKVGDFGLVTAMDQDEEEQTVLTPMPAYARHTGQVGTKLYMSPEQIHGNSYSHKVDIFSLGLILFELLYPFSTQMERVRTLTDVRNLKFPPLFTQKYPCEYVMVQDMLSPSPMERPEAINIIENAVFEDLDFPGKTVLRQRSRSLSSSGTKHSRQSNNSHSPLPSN
DTT redox prof: compounds producing H2O2 with reducing agent – biochemical, NIH compound library profiling, artefact control for MLSCN library redox annotation, primary screen. DTT-dependent redox cycling H2O2, phenol red/HRP absorbance; 100% = 100 µM peroxide control, 0% = buffer. activation, % at 10 µM. actives 0.03% (n = 200,000);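 active = activation of at least 50% relative to the plate's high and low controls in the primary single-dose screen; inactive = activation below 50%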;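 note: compound incubated with DTT at 0.8 mM final as the reducing agent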
TNAP inh no acc: TNAP (human) inhibition, acceptor-free conditions. P05186. purified TNAP, CDP-star luminescence, 30 min. inhibition, % at 20 µM. actives 0.26% (n = 200,000);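 active = tissue-nonspecific alkaline phosphatase inhibition above about 50% at 20 µM in the single-dose screen, limit read from the data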;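 note: 0% = DMSO negative control and 100% = EDTA positive control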
p97 inh conf: confirmation of human p97 ATPase inhibitors; shares compounds with p97 inhibitor; recombinant p97 ATPase, Kinase-Glo ATP luminescence; inhibition, % at 8 µM; actives 44% (n = 760);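 active = percent inhibition of p97 ATPase above a set limit, the primary screen's mean plus 3 SD, cut at about 15% in these data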;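 note: 0% = DMSO wells and 100% = wells lacking p97 protein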
Active calls of the source: *; · = no result shown.

SMILES | TNAP act hiacc | p97 inhibitor | TNAP inh hi DEA | PERK inh | DTT redox prof | TNAP inh no acc | p97 inh conf
COc1ccc(CCc2nnc(CCC(=O)N(C)Cc3ccnc4ccccc34)o2)cc1 | 1 | 2 | 3 | 1 | 1 | -4 | ·
NS(=O)(=O)c1ccc(-c2ccc(/C=N/NC(=O)c3ccccc3O)o2)cc1 | · | 9 | · | 2 | · | · | ·
CC(/C=N\NC(=O)c1cccnc1)c1ccccc1 (stereo not given) | · | -3 | · | 0 | 1 | · | ·
CC(C(=O)c1ccc(-c2ccccc2)cc1)[n+]1cccc(NC(=O)c2ccccc2)c1 (stereo not given) | · | 20* | · | 0 | · | · | 18*
N#CCCn1[nH]c(-c2ccccc2)cc1=O | 1 | 22* | 2 | 2 | 0 | 15 | 5
COc1cccc(CNC(=O)CSc2ccc(-c3cccs3)nn2)c1 | 1 | 2 | -4 | 0 | 1 | -14 | ·
COc1cccc(CC(=S)N2CCOCC2)c1 | 1 | 16* | -1 | 1 | 0 | -7 | 8
C#CCOCCOCCOCCNc1nc(N2CCN(C(=O)[C@H](Cc3ccc(O)cc3)n3cc([C@@H](N)CC(C)C)nn3)CC2)nc(N2CCN(C(=O)[C@H](Cc3cc4ccccc4[nH]3)n3cc([C@@H](N)CC(C)C)nn3)CC2)n1 | 1.1 | 20* | -8 | 1 | -1 | -54 | 13
Oc1ccccc1-c1nnc(SCCN2CCOCC2)n1Cc1ccccc1 | 1 | 15* | 1 | -1 | 0 | -4 | 5
CCOC(=O)C(C)NC(=O)Cn1ncc2c(=O)oc3ccc(C)cc3c21 (stereo not given) | · | -3 | · | -2 | · | · | ·
Cc1ccc(C(=O)NCc2ccccc2)cc1Br | 1 | 10 | -1 | 0 | 0 | -8 | ·
CC(=O)c1cccc(NC(=O)C2C(c3ccccc3)C2(Cl)Cl)c1 (stereo not given) | 1.1 | 28* | -6 | 2 | 0 | -10 | 32*
CCOCCCNC(=O)/C(C#N)=C/c1ccc([N+](=O)[O-])o1 | 1 | 0 | -3 | 0 | -2 | 2 | ·
CCCC(=O)Nc1ccc(C(N)=O)cc1 | 1 | 2 | 0 | -1 | 0 | -3 | ·
CNC(=O)C1=C(C)NC(=S)NC1c1cc2c(cc1OC)CCCC2 (stereo not given) | 1 | 4 | -1 | 2 | 0 | -11 | ·
CCOC(=O)c1cc(C#N)c(N2CCN(c3ccccn3)CC2)nc1-c1ccccc1 | 1 | 2 | 4 | 0 | 0 | -3 | ·
CCN(CC(=O)Nc1cccc(C(C)=O)c1)S(=O)(=O)c1ccccc1 | 1 | 1 | -4 | 2 | -1 | 3 | ·
C=CCNC(=S)Nc1ccc2nsnc2c1 | 1.1 | 29* | -7 | 1 | 0 | -8 | 1
C=CCn1c(NC(=O)c2ccccc2Cl)c(C#N)c2nc3ccccc3nc21 | 1 | 43* | 0 | 1 | 0 | 8 | 28*
Cn1cnnc1SCC(=O)N/N=C/c1ccc(OCC(N)=O)cc1 | · | 1 | · | 1 | · | · | ·
CN1C(=O)C2(c3ccccc31)C1CCCC=C1C(C#N)=C(N)C2(C#N)C#N (stereo not given) | 1 | 17* | 0 | 0 | 3 | -7 | 13
O=C(CSc1ncnc2scc(-c3ccccc3)c12)Nc1ccc(C(=O)O)cc1 | · | 20* | · | 1 | · | · | 17*
CCN1C(=O)C(CC(=O)Nc2ccc(OC)cc2)N(CCCN2CCN(c3ccc(OC)cc3)CC2)C1=S (stereo not given) | 1 | 4 | 0 | 1 | -1 | -3 | ·
COc1ccc(S(=O)(=O)n2nc(-c3cc(OC)c(OC)c(OC)c3)cc2N)cc1OC | 1 | 4 | 4 | -1 | 0 | -6 | ·
CC(=O)Nc1ccc2c(c1)OCCO2 | 1.1 | 63* | -5 | 1 | 3 | -5 | 5
SMILES | TNAP act hiacc | p97 inhibitor | TNAP inh hi DEA | PERK inh | DTT redox prof | TNAP inh no acc | p97 inh conf
COc1ccc2ccc3c(c2c1)N=CC1(O3)N(C)c2ccccc2C1(C)C (stereo not given) | 1 | 16* | -4 | 0 | 2 | -10 | 8
CC1=NN(c2ccc(C)cc2C)C(=O)C1C(c1ccccc1O)C1C(=O)N(c2ccc(C)cc2C)N=C1C (stereo not given) | 1 | 28* | 4 | 2 | 0 | 0 | 8
CCc1nnc(NC(=O)CSc2ccc(-c3nc4ccc(C)cc4[nH]3)cn2)s1 | 1 | -4 | -4 | 0 | 0 | -4 | ·
O=C(NN1C(=O)/C(=C/C=C/c2ccccc2)SC1=S)c1ccncc1 | 0.9 | 6 | 12 | 1 | 0 | -8 | ·
Cc1cc(Br)ccc1SCC(=O)OC/C(O)=C(\C#N)c1nc2ccccc2[nH]1 | · | 7 | · | 1 | · | · | ·
Cc1ccccc1Oc1nc2c(C)cccn2c(=O)c1/C=C(\C#N)C(=O)NC1CCS(=O)(=O)C1 (stereo not given) | · | 15* | · | 1 | · | · | 7
O=c1[nH]c(/C(Cl)=C/c2c(F)cccc2Cl)nc2cc(Cl)ccc12 | 1 | 28* | -1 | 1 | 0 | -6 | 35*
Cc1cc(C(=O)Oc2cccnc2)ccc1[N+](=O)[O-] | 1 | -6 | 2 | 0 | -1 | -16 | ·
COc1cc(/C=C/c2ccc3c(Br)cc(Br)c(O)c3n2)ccc1O | · | 18* | · | -2 | · | · | 15*
Cc1nn(-c2cccc(Cl)c2)c2c1C(c1cccnc1)C(C#N)=C(N)O2 (stereo not given) | 1 | 16* | 2 | 1 | 4 | -4 | 9
Cc1cccc(NC(=O)c2sc(NC(=O)c3ccco3)c(C#N)c2C)c1C | 1.1 | 16* | -8 | 1 | 0 | -6 | 10
CC(C)CNC(=S)N1CCC(NC(=O)c2ccco2)CC1 | 1 | 0 | 0 | 2 | 0 | -6 | ·
C[N+](C)(CC#N)C/C=C\c1ccccc1 | 1 | 17* | -4 | 0 | -1 | -5 | 4
Cc1ccc(-n2nc(C)c3c2OC(N)=C(C#N)C3c2ccc(F)cc2)cc1 (stereo not given) | 1 | 20* | 0 | 0 | 3 | 4 | 2
Cn1cc([N+](=O)[O-])c(C(=O)Nc2nccs2)n1 | 1.1 | 17* | -7 | 1 | -1 | -10 | 7
CCOC(=O)C1=C(c2ccccc2)NC(N)=NC1c1ccc(OCc2ccc(Cl)cc2)c(OC)c1 (stereo not given) | · | 20* | · | 0 | · | · | 28*
CCCCC(=O)NC(=S)Nc1cc(C(=O)O)ccc1OC | 1 | 18* | -2 | 1 | 0 | 0 | 10
COc1cc2c(C#N)c(N3CCCC3)nc(N)c2c(N)n1 | · | 26* | · | 1 | · | · | 4
COc1ccc(OC)c2sc(NC(=O)CCS(=O)(=O)c3ccccc3)nc12 | · | 19* | · | 0 | -4 | · | 25*
O=S(=O)(Nc1cc(Sc2cccc3cccnc23)c(O)c2ccccc12)c1ccc(F)cc1 | 0.9 | 9 | 6 | 0 | -1 | 32 | ·
